hERG protect: compounds protecting human hERG from proarrhythmic drug block. Q12809. CHO-hERG, FluxOR thallium flux, dofetilide IC70 present. activation (rescue from dofetilide block), less the hit threshold, % at 10 µM. actives 0.51% (n = 310,000);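 active = activation above the mean of controls blocked by dofetilide plus 5 SD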;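 note: thallium influx through hERG after potassium depolarization seen as dye fluorescence rise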
KCNK3 block: human KCNK3 channel inhibition, primary screen | CHO-KCNK3 thallium flux, FluxOR fluorescence; stronger effect = lower value | B-score at 10 µM | actives 0.84% (n = 340,000);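 active = B-score under library mean minus 4 SD, starting fluorescence ratio at most library mean plus 5 SD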;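 note: more negative B-score means stronger inhibition of thallium flux through KCNK3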
Target sequence (O14649 whole entry, looked up): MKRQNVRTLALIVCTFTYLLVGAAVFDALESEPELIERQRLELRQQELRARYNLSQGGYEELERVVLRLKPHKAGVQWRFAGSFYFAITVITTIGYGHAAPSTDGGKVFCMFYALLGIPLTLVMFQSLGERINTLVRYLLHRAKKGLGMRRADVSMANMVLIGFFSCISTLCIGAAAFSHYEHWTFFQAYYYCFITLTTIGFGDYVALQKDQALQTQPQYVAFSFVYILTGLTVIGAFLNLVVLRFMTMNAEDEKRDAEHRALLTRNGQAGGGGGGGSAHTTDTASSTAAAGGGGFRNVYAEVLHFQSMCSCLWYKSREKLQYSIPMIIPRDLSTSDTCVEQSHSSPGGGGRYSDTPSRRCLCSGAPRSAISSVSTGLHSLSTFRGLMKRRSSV
KCNK9 inh: inhibitors of human KCNK9 two-pore domain potassium channel; Q9NPC2; B-score at 10 µM; HEK293 KCNK9, FluxOR thallium flux fluorescence; stronger effect = lower value; actives 1.2% (n = 310,000);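 active = ratio B-score over 3 SD below the library mean, with starting fluorescence within 5 SD of its mean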;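 note: negative B-score means less thallium flux so channel inhibition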
KCNQ1 act: potentiators or activators of human KCNQ1 potassium channel; AID 2648; CHO-K1 KCNQ1, thallium flux FluxOR fluorescence; stronger effect = higher value; P51787; B-score at 10 µM; actives 0.35% (n = 310,000);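 active = fluorescence ratio B-score, a plate-corrected score, at least three library SD, with initial intensity B-score within 5 SD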
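Doses: Single concentration per compound, DMSO matched to controls | Test system: KCNQ1-transfected CHO-K1 cells | Timing: 90 min dye loading and 20 min compound exposure, both at room temperature | Measured by: Kinetic FluxOR thallium fluorescence, 10-s 1-Hz baseline, 110-s post-stimulus read | Medium: Assay buffer with matched DMSO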
KCNQ1 block: human KCNQ1 channel inhibition; P51787; CHO-K1 KCNQ1, FluxOR thallium flux fluorescence; stronger effect = higher value; B-score at 10 µM; actives 1.3% (n = 310,000); AID 2642;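 active = compounds whose thallium flux B-score, printed positive for inhibition, exceeds three library SD while starting fluorescence stays within three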;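 note: channel opened by potassium depolarization with thallium stimulus after 20 min compound exposure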
* hit, by the source's call; i = inactive; . = no result given; ! = a repeat was not active. Shown are actives, neighbours in structure and some others; about 3.1% of the full set was active somewhere.

SMILES | hERG protect | KCNK3 block | KCNK9 inh | KCNQ1 act | KCNQ1 block
CC(C)CC1Nc2ncnc(N3CCN(c4ccccn4)CC3)c2N(Cc2ccccc2)C1=O (stereo unspecified) | . | i | . | . | .
O=C(c1ccco1)N1CCCC(c2nc3c(nnn3Cc3ccccc3)c(=O)[nH]2)C1 (stereo unspecified) | -6 | i | i | i | i
Cc1ccc(S(=O)(=O)NCCNC(=O)c2ccccc2)cc1 | 1 | i | i | i | i
C[C@@H]1C(c2cccc(Cl)c2)=NN(c2ccc(Br)cc2)[C@H]1C(=O)N1CCOC1=O | . | i | . | . | .
CCN(CC)S(=O)(=O)c1ccc(Cl)c(C(=O)Nc2ccc(Cl)cc2[N+](=O)[O-])c1 | -16 | i | -6.6* | i | i
CCN(CC)CCCNC(=O)c1cc(Cl)c(NC(=O)C2=C(C)OCCS2)cc1OC | -4 | i | i | i | i
Cc1ccc(S(=O)(=O)N(C)CC(=O)Nc2nc3ccccc3s2)cc1 | -12 | i | i | i | i
Cc1ccc(NC(=O)COc2ccccc2C(N)=O)cc1S(=O)(=O)N1CCCCCC1 | . | i | . | . | .
O=C(NCCc1ccccc1)c1cccs1 | -9 | i | i | i | i
CCCCCCCCCCCCCCCC[n+]1ccccc1 | . | -11*! | . | . | .
O=C([O-])c1ccccc1-[n+]1c(-c2ccccc2)cc(-c2ccccc2)cc1-c1ccccc1 | -14 | i | i | i | i
O=C(Nc1ccc(Cl)cc1)c1cccs1 | -14 | i | -7.2* | i | i
S=c1nc(Cc2ccccc2)[nH]c2ccccc12 | 44* | i | i | 48* | i
CCc1c(C)sc(NC(=O)CN2CCN(C(=O)c3ccco3)CC2)c1C(=O)OC | 1 | i | i | 22* | i
COc1cc(CNc2ncnc3c2[nH]c2ccc(C)cc23)cc(OC)c1 | -13 | i | i | i | i
CN(/N=C/c1cc([N+](=O)[O-])ccc1O)c1ccccc1 | -4 | i | i | i | i
COC(=O)c1cccc(-n2nnnc2SCC(=O)Nc2nc3c(s2)CCCC3)c1 | -1 | i | i | i | i
O=C(Nc1nnc(Cc2ccccc2F)s1)Nc1ccccc1F | -10 | i | i | i | i
Cc1ccc(-n2c(=O)c3sccc3n(CC(=O)N3CCCC3)c2=O)cc1 | -2 | i | i | i | i
COc1ccc(CN2CCN(C3CCC3)CC2CCO)c(C)c1C (stereo unspecified) | -7 | i | i | i | i
COc1cc(/C=C/c2ccc3cccc(O)c3n2)cc(OC)c1OC | 3 | i | i | i | i
S=c1nc(-c2ccccc2)[nH]n1-c1ccccc1 | 15* | i | i | 74* | i
CCOc1ccc(S(=O)(=O)Nc2ccc(C(=O)N3CCCC3)cc2)cc1C(N)=O | -6 | i | i | i | i
COc1ccc(-c2csc(NC(=S)NC(=O)c3cccs3)n2)cc1Br | 8.6* | i | i | 9* | i
Cc1ccc([N+](=O)[O-])cc1NC(=O)CN(C1CCCCC1)S(=O)(=O)c1ccc(Cl)cc1 | -8 | i | -7.7* | i | 7*
SMILES | hERG protect | KCNK3 block | KCNK9 inh | KCNQ1 act | KCNQ1 block
COc1ccc(S(=O)(=O)Nc2ccc(O)c3ccccc23)cc1 | 5.1* | i | i | i | i
C=CCC(O)(CC=C)CNC(=O)C1CCC(=O)N(CCCc2ccccc2)C1 (stereo unspecified) | 6.7* | i | i | i | i
CCC1CCCCN1Cc1ccc(OC)c(C)c1C (stereo unspecified) | 5.3* | i | i | i | i
COc1ccc(NC(=O)C(=O)NNC(=O)C(C)Oc2ccc(Cl)cc2Cl)cc1 (stereo unspecified) | 35* | i | i | 108* | i
CCOc1ccc(C(=O)Nc2ccc(NC(=O)c3ccccc3)cc2)cc1Br | -7 | i | i | i | i
CCCCC/C=N/NC(=O)c1[nH]c2ccc([N+](=O)[O-])cc2c1C | -15 | i | i | i | i
CCN(CC)CCNC(=O)c1ccc(NC(=O)C2CCN(c3ncnc4sc(C)c(C)c34)CC2)cc1 | -9 | i | i | i | i
O=C(Nc1ccc([N+](=O)[O-])cn1)c1cc(-c2cccc(Cl)c2)nc2ccccc12 | -27 | i | -7.1* | i | i
Cc1[nH]n(-c2cccc3ccccc23)c(=O)c1/C=N/c1sc2c(c1C#N)CCC2 | 2 | i | i | 11* | i
C/C(=N\Nc1nc(N2CCCCCC2)nc(N2CCCCCC2)n1)c1ccccc1 | -13 | i | i | i | 14*
Cc1nc(SCCOc2ccccc2)[nH]c(=O)c1Cc1ccccc1 | -8 | i | i | i | i
Fc1ccc(-c2csc(=S)[nH]2)cc1 | 48* | i | i | 35* | i
Cc1ccc(C(=O)CC(=O)c2ccc(C(C)(C)C)cc2)cc1 | -12 | i | i | i | i
COc1ccc(CCNC2CC(=O)N(CCc3ccccc3)C2=O)cc1 (stereo unspecified) | 7.1* | i | i | i | i
CCN(CC)c1ccc(/C=N/N2CCN(Cc3ccc(Cl)cc3)CC2)c(O)c1 | -3 | i | i | i | i
O=C(c1ccco1)N1CCC(c2nc(-c3ccccc3Cl)no2)CC1 | -6 | i | i | i | i
NC(N)=N/N=C/c1ccc2cccc(OCc3ccccc3)c2n1 | -25 | i | i | i | 6*
COc1cccc(C2(C)NC(=O)N(CC(=O)Nc3ccc(N4CCOCC4)cc3)C2=O)c1 (stereo unspecified) | . | i | . | . | .
Cc1ccc(-c2cccc(C3CC=CC4C3C(=O)N(Cc3ccccc3)C4c3ccc4ccccc4c3)c2)cc1 (stereo unspecified) | 8.4* | i | i | i | i
O=C(NNC(=O)c1cc(-c2cccnc2)nc2ccccc12)Nc1ccc(Cl)cc1 | -40 | i | i | i | 12*
COc1ccc(/C=C(/CC(=O)Nc2ccccc2)c2nc3ccccc3s2)cc1 | -7 | i | i | i | i
CCNc1nc(NCC)n2c(SCC(=O)Nc3ccc(F)cc3)nnc2n1 | -6 | i | i | i | i
COc1ccccc1C(=O)NCC(=O)N/N=C/c1cc(Br)ccc1OCc1ccccc1 | -18 | i | -7.6* | i | i
COC(=O)CCN(C(=O)c1cc([N+](=O)[O-])cc([N+](=O)[O-])c1)c1ccccn1 | -5 | i | i | i | i
COc1cc2c(cc1OC)C(c1cccc([N+](=O)[O-])c1)N(C(=O)CCC(=O)O)CC2 (stereo unspecified) | -3 | i | i | i | i
Cc1nc(NC(=O)c2ccco2)sc1-c1csc(Nc2ccc(Cl)cc2Cl)n1 | -7 | i | i | i | i
C=CCOC(=O)C1=C(C)NC(SCC(=O)Nc2ccccc2)=C(C#N)C1c1ccco1 (stereo unspecified) | -10 | i | i | i | i
CCc1ccccc1Nc1cc(C(=O)NCc2ccccn2)c2ccccc2n1 | -9 | i | -8* | i | i
CC(C)Cn1c(N)c(C(=O)CSc2nnc(C3CC3)n2C2CC2)c(=O)n(C)c1=O | . | i | . | . | .

Screens: PubChem BioAssay, Johns Hopkins Ion Channel Center
